Experimental data: article PMC11223518 (Science signaling, 2024)

Experiments:
[1] = test system: Akt, GSK3α/β, S6K, S6 phosphorylation in primary murine hippocampal neurons; type: cell-based, mouse; conditions: K252a 200 nM or LY294002 1 μM for 1 hour, then Syn3 0.2 μM, BDNF 25 ng/mL 20 min; n = 5
[2] = test system: primary murine hippocampal neurons; assay: PSD-95 puncta formation in vitro; type: cell-based, mouse; conditions: for effect of inhibitor on the effects of Syn3 (PSD-95 puncta): K252a 200 nM or LY294002 1 μM for 1 hour; for effect of inhibitor on the effects of Syn3 (PSD-95 puncta) / BDNF+Syn3–induced PSD-95 puncta formation with inhibitor: then Syn3 0.2 μM, BDNF 25 ng/mL 24 hours; for BDNF+Syn3–induced PSD-95 puncta formation with inhibitor: K252a 200 nM or LY294002 1 μM, n = 20 neurons
In short: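 Primary murine hippocampal neurons were pretreated with test compound (0.2 µM) for 20 min, some first with K252a (200 nM) or LY294002 (1 µM) for 1 hour, then given BDNF for 24 hours. Cells were fixed in 4% paraformaldehyde for 15 min and blocked in 0.3% Triton X-100/5% goat serum. Primary antibody ran overnight at 4°C, secondary 2 hours at room temperature. Puncta were counted per 10-µm second-order dendrite 35–45 µm from the soma.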

[3] = test system: primary murine hippocampal neurons; assay: Dendritic spine density; type: cell-based, mouse; conditions: K252a 200 nM or LY294002 1 μM, Syn3 0.2 μM, BDNF 25 ng/mL 24 hours; n = 15 neurons
[4] = test system: primary murine hippocampal neurons; assay: Synaptic density; type: cell-based, mouse; conditions: K252a 200 nM or LY294002 1 μM, Syn3 0.2 μM, BDNF 25 ng/mL 24 hours; n = 20 neurons
TrkB signaling = conditions: cited from earlier work
[5] = test system: insulin receptor signaling; assay: Insulin-induced Akt-S6K signaling in primary hippocampal neurons; type: cell-based, mouse; conditions: insulin 1 μg/mL, 20 min
In short: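 Primary murine hippocampal neurons were pre-treated 20 min with test compound (0.2 µM) or vehicle, then with insulin (1 μg/mL) for 20 min. Cells were lysed in ice-cold RIPA for 30 min and centrifuged. Equal protein was run on SDS-PAGE and blotted to PVDF, blocked in 5% milk/TBS-T, then probed overnight at 4°C with primary antibodies and HRP secondaries. Data are mean ± SD.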

[6] = test system: patients with conventional, treatment-resistant depression; conditions: single infusion of sub-anesthetic dose; cited from earlier work
[7] = test system: autophagy, BDNF-mTOR signaling pathway; conditions: through the BDNF-mTOR signaling pathway; cited from earlier work
[8] = test system: C57BL/6J mice, corticosterone model of depression; assay: Sucrose preference test, corticosterone model; type: in vivo, mouse; conditions: corticosterone 20 mg/kg s.c. daily for 21 days
In short: (§1)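 C57BL/6J mice, 4–5 weeks old, equal numbers male and female. Corticosterone emulsified in propylene glycol given s.c. daily between 10:00 and 12:00 for 21 days; controls got vehicle. Test compound then given i.p. (1 or 10 mg/kg; in one series 1 mg/kg with testing 12 hours later, n = 9 per group). Mice acclimated to the testing room for 30 min.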

[9] = test system: C57BL/6J mice, corticosterone model of depression; assay: Tail suspension test, corticosterone model; type: in vivo, mouse; conditions: corticosterone 20 mg/kg s.c. daily for 21 days
In short: as §1

[10] = test system: C57BL/6J mice, corticosterone model of depression; assay: Forced swim test, corticosterone model; type: in vivo, mouse; conditions: corticosterone 20 mg/kg s.c. daily for 21 days
In short: as §1

[11] = test system: platelet-derived growth factor (PDGF) receptor signaling; assay: PDGF-induced Akt-S6K signaling in primary hippocampal neurons; type: cell-based, mouse; conditions: PDGF-BB 25 ng/mL, 20 min
[12] = test system: primary murine hippocampal neurons; assay: Sholl analysis of dendritic complexity/neurite outgrowth; type: cell-based, mouse; conditions: BDNF 25 ng/mL, 24h; n = 26 neurons

**Q.** For `O=c1cc(N2CCOCC2)oc2c(-c3ccccc3)cccc12` [LY294002], which “BDNF plus Syn3 stimulation of Akt and S6K phosphorylation with inhibitor” value [1] is on record?
**A.** blocked

**Q.** And the “effect of inhibitor on the effects of Syn3 (PSD-95 puncta)” value [2]?
**A.** blocked the effects of Syn3

**Q.** What about the “BDNF+Syn3–induced PSD-95 puncta formation with inhibitor” value [2] of the same molecule?
**A.** reversed

**Q.** What about the “density of dendritic spines, BDNF + Syn3 with inhibitor” value [3] of the same molecule?
**A.** reversed

**Q.** What about the “effect of Syn3 on synaptic density with inhibitor” value [4] of the same molecule?
**A.** blocked the effect of Syn3 on synaptic density

**Q.** With `O=c1cc(-c2ccccc2)oc2c(O)c(O)ccc12` [7,8-DHF, 7,8-dihydroxyflavone] as the molecule, how does the “TrkB signaling and antidepressant responses” value (TrkB signaling) read?
**A.** stimulates TrkB signaling and promotes rapid antidepressant responses

**Q.** For insulin: recombinant insulin, which “Akt and S6K phosphorylation” value [5] is on record?
**A.** increased Akt and S6K phosphorylation

**Q.** Which “antidepressant effects in patients” value [6] does the source give for `CNC1(c2ccccc2Cl)CCCCC1=O` (centres unmarked) [ketamine] here?
**A.** produces rapid antidepressant effects in patients with conventional, treatment-resistant depression

**Q.** With `CN[C@]1(c2ccccc2Cl)CCCCC1=O` [esketamine] as the molecule, how does the autophagy [7] read?
**A.** acts to inhibit autophagy

**Q.** With `COC(=O)[C@@]1(O)C[C@H]2O[C@]1(C)n1c3ccccc3c3c4c(c5c6ccccc6n2c5c31)C(=O)NC4` [K252a] as the molecule, how does the “BDNF plus Syn3 stimulation of Akt and S6K phosphorylation with inhibitor” value [1] read?
**A.** blocked

**Q.** What about the “effect of inhibitor on the effects of Syn3 (PSD-95 puncta)” value [2] of the same molecule?
**A.** blocked the effects of Syn3

**Q.** What about the “BDNF+Syn3–induced PSD-95 puncta formation with inhibitor” value [2] of the same molecule?
**A.** reversed

**Q.** And the “density of dendritic spines, BDNF + Syn3 with inhibitor” value [3]?
**A.** reversed

**Q.** What about the “effect of Syn3 on synaptic density with inhibitor” value [4] of the same molecule?
**A.** blocked the effect of Syn3 on synaptic density

**Q.** Which “sucrose intake (effect of inducer)” value [8] does the source give for `C[C@]12C[C@H](O)[C@H]3[C@@H](CCC4=CC(=O)CC[C@@]43C)[C@@H]1CC[C@@H]2C(=O)CO` [corticosterone] here?
**A.** decreased sucrose intake

**Q.** What about the “immobility time (effect of inducer), tail suspension test” value [9] of the same molecule?
**A.** increased immobility time

**Q.** What about the “immobility time (effect of inducer), forced swim test” value [10] of the same molecule?
**A.** increased immobility time

B1: PDGF: recombinant platelet-derived growth factor (protein, UniProt P01127 82-190, looked up)
Platelet-derived growth …: SLGSLTIAEPAMIAECKTRTEVFEISRRLIDRTNANFLVWPPCVEVQRCSGCCNNRNVQCRPTQVQLRPVQVRKIEIVRKKPIFKKATVTLEDHLACKCETVAAARPVT
**Q.** Which “Akt and S6K phosphorylation” value [11] does the source give for B1 here?
**A.** increased Akt and S6K phosphorylation

B2: brain-derived neurotrophic factor (protein, UniProt P23560 19-247, looked up)
Neurotrophic factor BDNF …: APMKEANIRGQGGLAYPGVRTHGTLESVNGPKAGSRGLTSLADTFEHVIEELLDEDQKVRPNEENNKDADLYTSRVMLSSQVPLEPPLLFLLEEYKNYLDAANMSMRVRRHSDPARRGELSVCDSISEWVTAADKKTAVDMSGGTVTVLEKVPVSKGQLKQYFYETKCNPMGYTKEGCRGIDKRHWNSQCRTTQSYVRALTMDSKKRIGWRFIRIDTSCVCTLTIKRGR
**Q.** Which results are given for B2?
**A.** number of PSD-95 puncta ([2]; BDNF 25 ng/mL, 24h): increased the number of PSD-95 puncta; dendritic complexity and number of neurite crossings [12]: significantly enhanced dendritic complexity and the number of neurite crossings
